Measured values: ChEMBL document CHEMBL3124924, “Bifunctional ethyl 2-amino-4-methylthiazole-5-carboxylate derivatives: synthesis and in vitro biological evaluation as antimicrobial and anticancer agents” (2014)
Converted amounts (≈) assume the structure as drawn. The source made the active and inactive calls. The calls are words filed in the database; no cut-off is given here.

Tested on: Candida albicans
Assay: Antifungal activity against Candida albicans ATCC 10231 assessed as growth inhibition at 1 mg/mL after 48 hrs by agar-cup diffusion method
Type: functional
Details: ATCC 10231, 48 h, read-out: DIZ
Procedure, shortened: (§1)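 Agar-cup diffusion: 1 mL of 6 h broth culture seeded per 100 mL molten sterile agar at 45 °C and poured into plates. 8 mm cups cut, each filled with 0.1 mL of 1 mg/mL test solution. Incubated 37 °C for 24 h, 48 h for C. albicans. DMSO control per organism. Inhibition zone diameter in mm, mean of three measurements.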

Compound | zone of inhibition at 1000 µg/mL [mm]
CCOC(=O)c1sc(NC(=O)c2cc(OC)c(OC)c(OC)c2)nc1C | > 13
Cc1nc(N)sc1C(=O)Nc1ccc(F)cc1 | > 13
CCOC(=O)c1sc(NC(=O)NC2CCCCC2)nc1C | > 13
Cc1nc(NC(=O)Nc2ccccc2)sc1C(=O)NN | > 13

Tested on: U-251
Assay: Cytotoxicity against human U251 cells assessed as growth inhibition at 10 uM after 48 hrs by SRB assay
Type: functional
Details: U-251, 48 h, read-out: GI
Procedure, shortened: (§2)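 NCI-60 one-dose primary screen run by the NCI Drug Evaluation Branch across the full 60-line panel. Single high-dose treatment with 48 h continuous drug exposure. Cell growth estimated by sulforhodamine B protein staining. Results given as percent growth of treated cells and expressed as percentage growth inhibition.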

Compound | inhibition of growth at 10 µM [%]
CCOC(=O)c1sc(NC(=O)c2cc(OC)c(OC)c(OC)c2)nc1C | < 10
Cc1nc(N)sc1C(=O)Nc1ccc(F)cc1 | 5.77
CCOC(=O)c1sc(NC(=O)NC2CCCCC2)nc1C | < 10
Cc1nc(NC(=O)Nc2ccccc2)sc1C(=O)NN | < 10

Tested on: SK-MEL-5
Assay: Cytotoxicity against human SK-MEL-5 cells assessed as growth inhibition at 10 uM after 48 hrs by SRB assay
Type: functional
Details: SK-MEL-5, 48 h, read-out: GI
Procedure, shortened: as §2

Compound | inhibition of growth at 10 µM [%]
CCOC(=O)c1sc(NC(=O)c2cc(OC)c(OC)c(OC)c2)nc1C | 5.59
Cc1nc(N)sc1C(=O)Nc1ccc(F)cc1 | 6.65
CCOC(=O)c1sc(NC(=O)NC2CCCCC2)nc1C | 8.95
Cc1nc(NC(=O)Nc2ccccc2)sc1C(=O)NN | 2.35

Tested on: LOX IMVI
Assay: Cytotoxicity against human LOXIMVI cells assessed as growth inhibition at 10 uM after 48 hrs by SRB assay
Type: functional
Details: read-out: GI
Procedure, shortened: as §2

Compound | inhibition of growth at 10 µM [%]
CCOC(=O)c1sc(NC(=O)c2cc(OC)c(OC)c(OC)c2)nc1C | 3.7
Cc1nc(N)sc1C(=O)Nc1ccc(F)cc1 | < 10
CCOC(=O)c1sc(NC(=O)NC2CCCCC2)nc1C | 13
Cc1nc(NC(=O)Nc2ccccc2)sc1C(=O)NN | 10.1

Tested on: SN12C
Assay: Cytotoxicity against human SN12C cells assessed as growth inhibition at 10 uM after 48 hrs by SRB assay
Type: functional
Details: read-out: GI
Procedure, shortened: as §2

Compound | inhibition of growth at 10 µM [%]
CCOC(=O)c1sc(NC(=O)c2cc(OC)c(OC)c(OC)c2)nc1C | 7.38
Cc1nc(N)sc1C(=O)Nc1ccc(F)cc1 | 3.01
CCOC(=O)c1sc(NC(=O)NC2CCCCC2)nc1C | 5.62
Cc1nc(NC(=O)Nc2ccccc2)sc1C(=O)NN | < 10

Tested on: A498
Assay: Cytotoxicity against human A498 cells assessed as growth inhibition at 10 uM after 48 hrs by SRB assay
Type: functional
Details: A498, 48 h, read-out: GI
Procedure, shortened: as §2

Compound | inhibition of growth at 10 µM [%]
CCOC(=O)c1sc(NC(=O)c2cc(OC)c(OC)c(OC)c2)nc1C | 11.4
Cc1nc(N)sc1C(=O)Nc1ccc(F)cc1 | 3.67
CCOC(=O)c1sc(NC(=O)NC2CCCCC2)nc1C | 15.3
Cc1nc(NC(=O)Nc2ccccc2)sc1C(=O)NN | 3.17

Tested on: SR
Assay: Cytotoxicity against human SR cells assessed as growth inhibition at 10 uM after 48 hrs by SRB assay
Type: functional
Details: read-out: GI
Procedure, shortened: as §2

Compound | inhibition of growth at 10 µM [%]
CCOC(=O)c1sc(NC(=O)c2cc(OC)c(OC)c(OC)c2)nc1C | 21
Cc1nc(N)sc1C(=O)Nc1ccc(F)cc1 | < 10
CCOC(=O)c1sc(NC(=O)NC2CCCCC2)nc1C | 35.3
Cc1nc(NC(=O)Nc2ccccc2)sc1C(=O)NN | 25.8

Tested on: K562
Assay: Cytotoxicity against human K562 cells assessed as growth inhibition at 10 uM after 48 hrs by SRB assay
Type: functional
Details: K562, 48 h, read-out: GI
Procedure, shortened: as §2

Compound | inhibition of growth at 10 µM [%]
CCOC(=O)c1sc(NC(=O)c2cc(OC)c(OC)c(OC)c2)nc1C | 49
Cc1nc(N)sc1C(=O)Nc1ccc(F)cc1 | < 10
CCOC(=O)c1sc(NC(=O)NC2CCCCC2)nc1C | 9.69
Cc1nc(NC(=O)Nc2ccccc2)sc1C(=O)NN | < 10

Tested on: not listed separately
Assay: Cytotoxicity against human Hs578T cells assessed as growth inhibition at 10 uM after 48 hrs by SRB assay
Type: functional
Details: Hs-578T, read-out: GI
Procedure, shortened: as §2

Compound | inhibition of growth at 10 µM [%]
CCOC(=O)c1sc(NC(=O)c2cc(OC)c(OC)c(OC)c2)nc1C | 11.2
Cc1nc(N)sc1C(=O)Nc1ccc(F)cc1 | 14.2
CCOC(=O)c1sc(NC(=O)NC2CCCCC2)nc1C | 8.4
Cc1nc(NC(=O)Nc2ccccc2)sc1C(=O)NN | 2.83

Tested on: HCT-15
Assay: Cytotoxicity against human HCT15 cells assessed as growth inhibition at 10 uM after 48 hrs by SRB assay
Type: functional
Details: HCT-15, 48 h, read-out: GI
Procedure, shortened: as §2

Compound | inhibition of growth at 10 µM [%]
CCOC(=O)c1sc(NC(=O)c2cc(OC)c(OC)c(OC)c2)nc1C | 5.3
Cc1nc(N)sc1C(=O)Nc1ccc(F)cc1 | < 10
CCOC(=O)c1sc(NC(=O)NC2CCCCC2)nc1C | 14.3
Cc1nc(NC(=O)Nc2ccccc2)sc1C(=O)NN | 9.63

Tested on: HCT-116
Assay: Cytotoxicity against human HCT116 cells assessed as growth inhibition at 10 uM after 48 hrs by SRB assay
Type: functional
Details: HCT-116, 48 h, read-out: GI
Procedure, shortened: as §2

Compound | inhibition of growth at 10 µM [%]
CCOC(=O)c1sc(NC(=O)c2cc(OC)c(OC)c(OC)c2)nc1C | 4.01
Cc1nc(N)sc1C(=O)Nc1ccc(F)cc1 | < 10
CCOC(=O)c1sc(NC(=O)NC2CCCCC2)nc1C | 14.2
Cc1nc(NC(=O)Nc2ccccc2)sc1C(=O)NN | 10.5

Tested on: NCI-H226
Assay: Cytotoxicity against human NCI-H226 cells assessed as growth inhibition at 10 uM after 48 hrs by SRB assay
Type: functional
Details: NCI-H226, 48 h, read-out: GI
Procedure, shortened: as §2

Compound | inhibition of growth at 10 µM [%]
CCOC(=O)c1sc(NC(=O)c2cc(OC)c(OC)c(OC)c2)nc1C | 12
Cc1nc(N)sc1C(=O)Nc1ccc(F)cc1 | 5.62
CCOC(=O)c1sc(NC(=O)NC2CCCCC2)nc1C | 9.89
Cc1nc(NC(=O)Nc2ccccc2)sc1C(=O)NN | 2.53

Tested on: Aspergillus niger
Assay: Antifungal activity against Aspergillus niger assessed as growth inhibition at 1 mg/mL after 24 hrs by agar-cup diffusion method
Type: functional, organism-based
Details: not given
Procedure, shortened: as §1

Compound | growth inhibition (GI)
CCOC(=O)c1sc(NC(=O)c2cc(OC)c(OC)c(OC)c2)nc1C | inactive
Cc1nc(N)sc1C(=O)Nc1ccc(F)cc1 | inactive
CCOC(=O)c1sc(NC(=O)NC2CCCCC2)nc1C | inactive
Cc1nc(NC(=O)Nc2ccccc2)sc1C(=O)NN | inactive

Tested on: Candida albicans
Assay: Fungicidal activity against Candida albicans ATCC 10231 after 18 hrs
Type: functional
Details: ATCC 10231, 18 h
Procedure, shortened: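 Continuation of the broth-dilution MIC test. A loopful from each tube without visible growth spread on a quarter of a Mueller-Hinton agar plate and incubated 18 h. Lowest concentration giving no growth on subculture taken as the MBC.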

Compound | MFC [µg/mL]
Cc1nc(N)sc1C(=O)Nc1ccc(F)cc1 | 100 (≈ 398 µM)
Cc1nc(NC(=O)Nc2ccccc2)sc1C(=O)NN | 25 (≈ 85.8 µM)

Tested on: Candida albicans
Assay: Antifungal activity against Candida albicans ATCC 10231 assessed as growth inhibition after 48 hrs by two-fold serial dilution assay
Type: functional
Details: ATCC 10231, 48 h
Procedure, shortened: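 Twofold serial broth dilution run on compounds giving inhibition zones of 13 mm or more. Organisms pre-grown in suitable broth at 37 °C, 24 h for bacteria and 48 h for fungi. Dilution series 200, 100, 50, 25, 12.5, 6.25. Each 5 mL tube inoculated with 0.1 mL and incubated 37 °C for 48 h. Tubes scored for presence or absence of growth.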

MIC [µg/mL] | Compound
100 (≈ 398 µM) | Cc1nc(N)sc1C(=O)Nc1ccc(F)cc1
25 (≈ 85.8 µM) | Cc1nc(NC(=O)Nc2ccccc2)sc1C(=O)NN
